Test results from ChEMBL document CHEMBL5537144, “Biological evaluation of carbohydrate-based aprepitant analogs for neuroblastoma treatment” (Eur J Med Chem, 2024).
Calls of active or inactive are those of the source. The rule behind the calls is not given here.

Columns and labels:
[1] = Cytotoxicity against human Kelly cells assessed as inhibition of cell viability incubated for 72 hrs by MTT assay; format: functional, cell-based
Method in brief: (§1)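 MTT assay. Cells were seeded and, after 24 h, treated for 72 h with graded concentrations: 0–400, 0–50 or 0–100 μM depending on compound, with aprepitant at 0–100 μM. Media were DMEM for SH-SY5Y, DMEM/F12 for RPE-1 and RPMI for Kelly, each with 10% FBS, at 37 °C and 5% CO2.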

[2] = Selectivity index, ratio of IC50 for human RPE-1 cells to IC50 for human Kelly cells
Method in brief: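 Selectivity index is IC50 in nonmalignant RPE-1 divided by IC50 in the cancer line (Kelly or SH-SY5Y). The index was calculated in each individual experiment and then averaged.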

[3] = Cytotoxicity against human RPE-1 cells assessed as inhibition of cell viability incubated for 72 hrs by MTT assay; format: toxicity, cell-based; settings: RPE-1 cells (TERT-RPE1); method in brief: as §1
[4] = tested on: SH-SY5Y; experiment: Cytotoxicity against human SH-SY5Y cells assessed as inhibition of cell viability incubated for 72 hrs by MTT assay; format: functional, cell-based; method in brief: as §1
[5] = tested on: Kelly; experiment: Induction of cell cycle arrest at S phase in human Kelly cells at 15 uM incubated for 48 hrs by flow cytometry; format: functional, cell-based
Method in brief: (§2)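 For cell cycle analysis, Kelly cells were treated 48 h with analogs at 20 or 40 μM or aprepitant at 15 μM. Cells were then harvested, fixed and stained with PI/RNase. G0/G1, S and G2/M fractions were measured by flow cytometry; mean ± SEM, n = 3 independent experiments.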

[6] = tested on: Kelly; experiment: Induction of cell cycle arrest at G2/M phase in human Kelly cells at 15 uM incubated for 48 hrs by flow cytometry; format: functional, cell-based; method in brief: as §2

| SMILES | IC50 [1] | Ratio IC50 [2] | IC50 at 72 h [3] | IC50 [4] | Activity [5] | Activity [6] |
| --- | --- | --- | --- | --- | --- | --- |
| C[C@@H](O[C@@H]1O[C@@H]2CO[C@@H](c3ccccc3)O[C@@H]2[C@H](O)[C@H]1OCc1ccc(F)cc1)c1cc(C(F)(F)F)cc(C(F)(F)F)c1 | 48.5 µM | 4.6 | 251 µM |  |  |  |
| C[C@@H](O[C@H]1O[C@H](CO)[C@@H](O)[C@H](N)[C@H]1OCc1ccc(F)cc1)c1cc(C(F)(F)F)cc(C(F)(F)F)c1 | 33.6 µM | 4.3 | 146 µM |  |  |  |
| C[C@@H](O[C@H]1O[C@@H]2CO[C@@H](c3ccccc3)O[C@H]2[C@H](N)[C@H]1OCc1ccc(F)cc1)c1cc(C(F)(F)F)cc(C(F)(F)F)c1 | 6.3 µM | 14.7 | 92.3 µM |  |  |  |
| C[C@@H](O[C@@H]1O[C@@H]2CO[C@@H](c3ccccc3)O[C@H]2[C@H](N=[N+]=[N-])[C@H]1OCc1ccc(F)cc1)c1cc(C(F)(F)F)cc(C(F)(F)F)c1 | 107 µM |  |  |  |  |  |
| C[C@@H](O[C@H]1O[C@@H]2CO[C@@H](c3ccccc3)O[C@H]2[C@H](N=[N+]=[N-])[C@H]1OCc1ccc(F)cc1)c1cc(C(F)(F)F)cc(C(F)(F)F)c1 | 234 µM |  |  |  |  |  |
| C[C@@H](O[C@H]1O[C@@H]2CO[C@@H](c3ccccc3)O[C@@H]2[C@H](O)[C@H]1OCc1ccc(F)cc1)c1cc(C(F)(F)F)cc(C(F)(F)F)c1 | 112 µM |  |  | 128 µM |  |  |
| C[C@@H](O[C@@H]1O[C@H](CO)[C@@H](O)[C@H](N=[N+]=[N-])[C@H]1OCc1ccc(F)cc1)c1cc(C(F)(F)F)cc(C(F)(F)F)c1 | 16.8 µM |  |  |  |  |  |
| C[C@@H](O[C@H]1OCCN(Cc2n[nH]c(=O)[nH]2)[C@H]1c1ccc(F)cc1)c1cc(C(F)(F)F)cc(C(F)(F)F)c1 [APREPITANT] | 15.1 µM | 11.7 | 176 µM |  | Active | inactive |
| C[C@@H](O[C@H]1O[C@H](CO)[C@@H](O)[C@H](N=[N+]=[N-])[C@H]1OCc1ccc(F)cc1)c1cc(C(F)(F)F)cc(C(F)(F)F)c1 | 88.4 µM |  |  |  |  |  |
